Here are results for 17 compounds from ChEMBL document CHEMBL3875231, “From Dynamic Combinatorial Chemistry to in Vivo Evaluation of Reversible and Irreversible Myeloperoxidase Inhibitors” (ACS Med Chem Lett, 2017).

Experiment [1] deals with T1, Myeloperoxidase (Homo sapiens, UniProt P05164).
T1 sequence (P05164 whole entry): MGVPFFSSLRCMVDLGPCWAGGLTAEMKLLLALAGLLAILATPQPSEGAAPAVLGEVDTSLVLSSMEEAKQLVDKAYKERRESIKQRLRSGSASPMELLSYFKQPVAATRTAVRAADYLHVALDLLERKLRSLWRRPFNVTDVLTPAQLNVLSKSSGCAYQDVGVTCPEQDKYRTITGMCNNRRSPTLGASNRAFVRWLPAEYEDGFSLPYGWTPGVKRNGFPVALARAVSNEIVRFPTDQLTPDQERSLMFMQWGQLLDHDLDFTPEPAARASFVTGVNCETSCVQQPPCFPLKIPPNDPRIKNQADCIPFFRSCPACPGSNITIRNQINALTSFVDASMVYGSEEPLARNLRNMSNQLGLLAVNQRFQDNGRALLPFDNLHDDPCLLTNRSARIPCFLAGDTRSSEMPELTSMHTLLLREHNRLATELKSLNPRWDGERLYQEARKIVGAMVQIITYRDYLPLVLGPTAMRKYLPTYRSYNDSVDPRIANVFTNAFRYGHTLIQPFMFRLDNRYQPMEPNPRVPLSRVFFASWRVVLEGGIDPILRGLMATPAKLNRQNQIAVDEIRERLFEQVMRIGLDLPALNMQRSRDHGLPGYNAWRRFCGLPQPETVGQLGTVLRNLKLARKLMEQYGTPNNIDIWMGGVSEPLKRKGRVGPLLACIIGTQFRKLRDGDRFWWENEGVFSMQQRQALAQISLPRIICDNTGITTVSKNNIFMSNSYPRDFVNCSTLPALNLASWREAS
Briefly: (§1) Inhibition of human MPO.

Experiment [2] has as its target T2, Myeloperoxidase (Homo sapiens) (UniProt P05164).
T2 sequence (whole entry): T1 sequence (P05164 whole entry)
Briefly: Inhibition of human MPO assessed as residual activity in presence of H2O2. More on the design: concentration or dose not given beside the values. In a few lines: (§2)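 Ligand and MPO were mixed with or without H2O2, then diluted 100-fold, and the residual enzymatic activity was measured. An H2O2-alone mixture served as control.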

Experiment [3] concerns the target T2, Myeloperoxidase (Homo sapiens). Briefly: Inhibition of human MPO assessed as residual activity in absence of […]. On the set-up: concentration or dose not given beside the values. In a few lines:
as §2

Experiment [4] has the same target. The experiment is described as §1. More on the design: concentration or dose not given beside the values. The settings on record: concentration not given here.
Experiment [5] concerns the target T1, Myeloperoxidase. Briefly: Irreversible inhibition of MPO (unknown origin). In a few lines:
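MPO was preincubated with ligand, with or without H2O2, alongside an H2O2-alone control. The mixture was then diluted 100-fold, residual enzymatic activity was measured, and inactivation was expressed as percent loss of activity.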

Experiment [6] deals with T2, Myeloperoxidase (Homo sapiens). Briefly: Inhibition of human MPO assessed as rate constant for reduction of PorFe(4)=O to PorFe(4)-OH in presence of H2O2 by stopped-flow method.
Experiment [7] has the same target. The experiment in a line: Irreversible inhibition of human MPO in presence of H2O2 by stopped-flow method.
The target is the same in experiment [8]. The experiment in a line: Inhibition of human MPO assessed as soret band formation at 429 nanometer in presence of H2O2 by stopped-flow method.
For experiment [9] the target is unchanged. The experiment in a line: Reversible inhibition of human MPO assessed as rate constant for reduction of PorFe(4)-OH to ferric MPO in presence of H2O2 by stopped-flow method.
Experiment [10] has as its system Rattus norvegicus. The experiment in a line: Ex vivo inhibition of MPO activity in peritoneal exudate of Wistar albino rat model of carrageenan-induced inflammation assessed as reduction in H2O2-dependent oxidation of TMB at 10 mg/kg, iv measured after 24 hrs. It counts as functional, organism-based. In short, it runs like this: (§3)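 Male Wistar Han rats had inflammation induced by intraperitoneal carrageenan, then received ligand at 10 mg/kg intravenously. Peritoneal liquid was collected. MPO concentration was measured at 24 h, and MPO activity at 24 h and at 48 h after drug administration. Comparators were carrageenan-only rats and reference rats not treated with carrageenan.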

Experiment [11] deals with Rattus norvegicus. Briefly: Ex vivo inhibition of MPO activity in peritoneal exudate of Wistar albino rat model of carrageenan-induced inflammation assessed as reduction in H2O2-dependent oxidation of TMB at 10 mg/kg, iv measured after 48 hrs. Format: functional, organism-based. In short, it runs like this: as §3
The test system of experiment [12] is Rattus norvegicus. The experiment in a line: Anti-inflammatory activity in Wistar albino rat assessed as inhibition of carrageenan-induced MPO release at 10 mg/kg, iv measured after 24 hrs by ELISA. Format: functional, organism-based. In short, it runs like this: as §3
On the technique in general: An ELISA detects its analyte on a solid surface through an enzyme-linked reagent.

In general, IC50 refers to the concentration needed to halve the response being measured. The term inhibition denotes the drop in the measured response relative to a control, in per cent.

The source made the active and inactive calls. The calls are words filed in the database; no cut-off is given here.

Consider `O=C(N/N=C/CO)c1ccncc1`, for which the IC50 in experiment [1] was greater than 5000 nM. The Activity in experiment [2] is 94%; in [3], 100%.

`NNC(=O)c1ccncc1` [ISONIAZID] yielded an inhibition in experiment [4] of 61%. Moreover, the IC50 came to 4700 nM in experiment [1] and 5000 nM in experiment [5]. The Activity in experiment [2] was 64%; in experiment [3], 98%.

In the case of `COc1cc(/C=N/Nc2nncc3ccccc23)ccc1O`, the inhibition in experiment [4] is 82%. In addition, the half-maximal inhibitory concentration (IC50) in [1] worked out at 340 nM. The values for the Activity in [2] and in experiment [3] were 22% and 87%, respectively. Further, the K in experiment [6] is 2.8 ×10⁵ /M/s. In experiment [7], the inhibition result was “Active”.

`CN(C)c1ccc(/C=N/Nc2nncc3ccccc23)cc1` showed an inhibition in experiment [4] of 100%. In addition, in experiment [1], inhibition was half-maximal at 80 nM (IC50). Moreover, the Activity in [2] worked out at 92%; in experiment [3] it was 93%. Further, the K was found to be 7.1 ×10⁵ /M/s in experiment [6] and 89.3 M⁻¹ s⁻¹ in experiment [9]. For the same compound, the inhibition result in experiment [8] and in [10] was “Active” in each case.

For `OC/C=N/Nc1ccc(F)cc1`, the concentration for half-maximal inhibition (IC50) in experiment [1] was greater than 5000 nM. Besides, the values for the Activity in [2] and in experiment [3] were 97% and 107%, respectively.

In experiment [4], `Cc1ccc(NN)cc1` came in with an inhibition of 61%.

Regarding `NNc1ccc(F)cc1`, the inhibition in experiment [4] amounted to 61%. The compound also showed a concentration for half-maximal inhibition (IC50) in [1] greater than 5000 nM. Also, the figures for the Activity in experiment [2] and in [3] were 98% and 103%, respectively.

`NNc1cccc2ccccc12` yielded an inhibition in experiment [4] of 61%.

In experiment [1], `OC/C=N/Nc1nncc2ccccc12` showed an IC50 of 110 nM. Moreover, the values for the Activity in experiment [2] and in [3] were 18% and 82%, respectively. Further, the K in [6] is 3.3 ×10⁵ /M/s. Also, the inhibition result in experiment [7], in [10] and in [11] was “Active” each time.

In turn, `COc1cc(/C=N/NC(=O)c2ccncc2)ccc1O` [FTIVAZIDE] came in with an inhibition in experiment [4] of 82%. In [1], this compound displayed an IC50 of 460 nM. Moreover, the values for the Activity in experiment [2] and in experiment [3] were 91% and 96%, respectively.

In experiment [4], `COc1cc(/C=N/Nc2ccc(F)cc2)ccc1O` showed an inhibition of 82%. This compound had a half-maximal inhibitory concentration (IC50) in experiment [1] of 1200 nM. The Activity in [2] stood at 98%; in experiment [3], 89%.

Regarding `COc1ccc(/C=N/NC(=O)c2ccncc2)cc1O`, in [4], the inhibition came out at 91%. The half-maximal inhibitory concentration (IC50) in experiment [1] worked out at 430 nM. Also, the values for the Activity in experiment [2] and in experiment [3] were 87% and 88%, respectively.

As for `COc1ccc(/C=N/Nc2nncc3ccccc23)cc1O`, in experiment [4], the inhibition came to 91%. In experiment [1], this compound gave a half-inhibitory concentration (IC50) of 150 nM. Moreover, the Activity in experiment [2] came out at 25%; in experiment [3] it was 93%. Moreover, the inhibition result in [12], in experiment [10] and in experiment [11] was “Active” each time.

As to `NNc1nncc2ccccc12` [HYDRALAZINE], the inhibition in experiment [4] is 61%. In addition, the IC50 in experiment [1] and in experiment [5] was 900 nM in each case. Further, the figures for the Activity in experiment [2] and in experiment [3] were 19% and 92%, respectively. Moreover, in experiment [6], the K came out at 7.1 ×10⁵ /M/s.

On to `CN(C)c1ccc(/C=N/NC(=O)c2ccncc2)cc1` [N'-(4-DIMETHYLAMINOBENZYLIDENE)ISONICOTINOHYDRAZIDE], for which the inhibition in experiment [4] is 100%. In experiment [1], this compound displayed a 50% inhibitory concentration (IC50) of 1620 nM. For the same compound, the Activity came to 93% in [2] and 91% in experiment [3].

`COc1ccc(/C=N/Nc2ccc(F)cc2)cc1O` showed an inhibition in experiment [4] of 91%. Further, in [1], it took 1130 nM to reach half-maximal inhibition (IC50). Further, the results for the Activity in [2] and in [3] were 92% and 81%, respectively.

Take `CN(C)c1ccc(/C=N/Nc2ccc(F)cc2)cc1`: the inhibition in [4] was 100%. The IC50 in [1] was determined as 3100 nM. Besides, the Activity in experiment [2] is 84%; in [3] it was 87%.
